Test results as given in ChEMBL document CHEMBL5712077, “Secreted heat shock protein 90 promotes prostate cancer stem cell heterogeneity” (Oncotarget, 2017).
Calls of active or inactive are those of the source. The rule behind the calls is not given here.

Experiments:
Details in all cases: time 3.0 day
DU-145 [1] = assay: Inhibition of extracellular Hsp90 in human DU145 cells expressing Hsp90 assessed as decrease in spheroid growth at 1 uM for 3 days and cells were treated pre-spheroid suspension by microscopic analysis; type: cell-based
Summary of the method: (§1)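 Spheroid passaging with inhibitor exposure. Pre-treatment: inhibitor given for 3 days before suspension. Post-treatment: inhibitor given at initial suspension. Continuous: 3-day pre-treatment, then kept on inhibitor in spheroid culture. Cells seeded at 2000 per well in low-attachment plates in DMEM/F12 with N2 and B27. Spheres of at least 5 cells counted at day 10-14 for each passage. Compared with untreated cells by Student's t-test.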

ARCaPE [2] = assay: Inhibition of extracellular Hsp90 in human ARCaPE cells expressing Hsp90 assessed as increase in spheroid growth at 1 uM for 3 days and cells were treated post spheroid suspension by microscopic analysis; type: cell-based; summary of the method: as §1
DU-145 [3] = assay: Inhibition of extracellular Hsp90 in human DU145 cells expressing Hsp90 assessed as decrease in spheroid growth at 1 uM for 3 days and cells were treated under continuous condition by microscopic analysis; type: cell-based; summary of the method: as §1
M12 = assay: Inhibition of extracellular Hsp90 in human M12 cells expressing Hsp90 assessed as reduction in side population ast 1 uM after 3 days by Hoechst staining based flow cytometry
ARCaPE [4] = assay: Inhibition of extracellular Hsp90 in human ARCaPE cells expressing Hsp90 assessed as decrease in spheroid growth at 1 uM for 3 days and cells were treated under continuous condition by microscopic analysis; type: cell-based; summary of the method: as §1
ARCaPE [5] = assay: Inhibition of extracellular Hsp90 in human ARCaPE cells expressing Hsp90 assessed as decrease in spheroid growth at 1 uM for 3 days and cells were treated pre-spheroid suspension by microscopic analysis; type: cell-based; summary of the method: as §1
DU-145 [6] = assay: Inhibition of extracellular Hsp90 in human DU-145 cells expressing Hsp90 assessed as reduction in side population ast 1 uM after 3 days by Hoechst staining based flow cytometry; type: cell-based
Summary of the method: (§2)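 Side population by flow cytometry after 3 days of inhibitor treatment. Cells at 1 x 10^6/mL in culture medium were stained with Hoechst 33342 at 5 ug/mL for 2 h at 37C, protected from light. Propidium iodide excluded dead cells. UV laser; Hoechst red 620 nm against blue 448 nm. Gate set on 50 uM verapamil controls. At least three repeats, Student's t-test.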

[7] = target: Histone-lysine N-methyltransferase EZH2 (Homo sapiens) (UniProt Q15910); assay: Inhibition of EZH2 in human DU-145 cells expressing Hsp90 assessed as decrease in spheroid growth at 500 nM for 3 days and cells were treated under continuous condition by microscopic analysis; type: cell-based; summary of the method: as §1
[8] = target: Histone-lysine N-methyltransferase EZH2 (Homo sapiens) (UniProt Q15910); assay: Inhibition of EZH2 in human DU-145 cells expressing Hsp90 assessed as decrease in spheroid growth at 500 nM for 3 days and cells were treated post-spheroid suspension by microscopic analysis; type: cell-based; summary of the method: as §1
[9] = target: Histone-lysine N-methyltransferase EZH2 (Homo sapiens) (UniProt Q15910); assay: Inhibition of EZH2 in human DU-145 cells expressing Hsp90 assessed as reduction in side population at 500 nM after 3 days by Hoechst staining based flow cytometry; type: cell-based; summary of the method: as §2
[10] = target: Histone-lysine N-methyltransferase EZH2 (Homo sapiens) (UniProt Q15910); assay: Inhibition of EZH2 in human ARCaPE cells expressing Hsp90 assessed as decrease in spheroid growth at 500 nM for 3 days and cells were treated pre-spheroid suspension by microscopic analysis; type: cell-based; summary of the method: as §1
[11] = target: Histone-lysine N-methyltransferase EZH2 (Homo sapiens) (UniProt Q15910); assay: Inhibition of EZH2 in human DU-145 cells expressing Hsp90 assessed as decrease in spheroid growth at 500 nM for 3 days and cells were treated pre-spheroid suspension by microscopic analysis; type: cell-based; summary of the method: as §1
[12] = target: Histone-lysine N-methyltransferase EZH2 (Homo sapiens) (UniProt Q15910); assay: Inhibition of EZH2 in human ARCaPE cells expressing Hsp90 assessed as decrease in spheroid growth at 500 nM for 3 days and cells were treated post-spheroid suspension by microscopic analysis; type: cell-based; summary of the method: as §1
[13] = target: Histone-lysine N-methyltransferase EZH2 (Homo sapiens) (UniProt Q15910); assay: Inhibition of EZH2 in human ARCaPE cells expressing Hsp90 assessed as decrease in spheroid growth at 500 nM for 3 days and cells were treated under continuous condition by microscopic analysis; type: cell-based; summary of the method: as §1
[14] = target: Histone-lysine N-methyltransferase EZH2 (Homo sapiens) (UniProt Q15910); assay: Inhibition of EZH2 in human ARCaPE cells expressing Hsp90 assessed as reduction in side population at 500 nM after 3 days by Hoechst staining based flow cytometry; type: cell-based; summary of the method: as §2

Sequence of Histone-lysine N-methyltransferase EZH2 (Homo sapiens) (Q15910 whole entry, looked up): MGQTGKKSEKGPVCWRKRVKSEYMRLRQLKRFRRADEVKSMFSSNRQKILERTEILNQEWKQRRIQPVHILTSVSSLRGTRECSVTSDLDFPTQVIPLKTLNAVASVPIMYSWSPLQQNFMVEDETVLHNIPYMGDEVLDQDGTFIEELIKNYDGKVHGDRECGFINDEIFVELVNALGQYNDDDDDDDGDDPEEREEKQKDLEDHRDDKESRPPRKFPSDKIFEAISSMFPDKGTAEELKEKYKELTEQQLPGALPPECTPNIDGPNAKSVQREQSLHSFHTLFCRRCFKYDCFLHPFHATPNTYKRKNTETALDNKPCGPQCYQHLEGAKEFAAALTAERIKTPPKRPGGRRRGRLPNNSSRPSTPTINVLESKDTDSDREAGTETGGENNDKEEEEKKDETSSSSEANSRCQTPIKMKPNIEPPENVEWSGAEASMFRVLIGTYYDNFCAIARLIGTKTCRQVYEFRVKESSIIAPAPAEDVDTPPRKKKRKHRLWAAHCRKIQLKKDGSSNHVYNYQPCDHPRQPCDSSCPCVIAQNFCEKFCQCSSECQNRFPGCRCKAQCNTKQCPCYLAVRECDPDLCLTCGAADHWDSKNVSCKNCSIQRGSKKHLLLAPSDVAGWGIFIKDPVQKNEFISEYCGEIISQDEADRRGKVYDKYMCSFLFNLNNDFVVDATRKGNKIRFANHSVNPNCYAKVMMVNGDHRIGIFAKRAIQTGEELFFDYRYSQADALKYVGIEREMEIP

inhibition [7]	inhibition [8]	inhibition [9]	inhibition [10]	inhibition [11]	inhibition [12]	inhibition [13]	inhibition [14]	SMILES	inhibition (DU-145 [1])	inhibition (ARCaPE [2])	inhibition (DU-145 [3])	inhibition (M12)	inhibition (ARCaPE [4])	inhibition (ARCaPE [5])	inhibition (DU-145 [6])
								COC1=C2C[C@@H](C)C[C@H](OC)[C@H](O)[C@@H](C)/C=C(\C)[C@H](OC(N)=O)[C@@H](OC)/C=C\C=C(/C)C(=O)NC(=CC1=O)C2=O	Active	inactive	Active	Active	Active	Active	Active
Active	Active	Active	Active	Active	Active	Active	Active	CCCc1cc(C)[nH]c(=O)c1CNC(=O)c1cc(-c2ccnc(N3CCN(C)CC3)c2)cc2c1cnn2C(C)C							
